Test results reported in ChEMBL document CHEMBL3588757, “Structure-based design, synthesis and biological testing of piperazine-linked bis-epipodophyllotoxin etoposide analogs” (Bioorg Med Chem, 2015).

Experiments:
[1] = target: DNA topoisomerase 2-alpha (Homo sapiens) (UniProt P11388); test: Inhibition of full-length human recombinant topoisomerase 2-alpha mediated relaxation and cleavage of supercoiled pBR322 plasmid DNA to linear DNA by ethidium bromide staining based gel electrophoresis assay
DNA topoisomerase 2-alpha (Homo sapiens), sequence (P11388 whole entry): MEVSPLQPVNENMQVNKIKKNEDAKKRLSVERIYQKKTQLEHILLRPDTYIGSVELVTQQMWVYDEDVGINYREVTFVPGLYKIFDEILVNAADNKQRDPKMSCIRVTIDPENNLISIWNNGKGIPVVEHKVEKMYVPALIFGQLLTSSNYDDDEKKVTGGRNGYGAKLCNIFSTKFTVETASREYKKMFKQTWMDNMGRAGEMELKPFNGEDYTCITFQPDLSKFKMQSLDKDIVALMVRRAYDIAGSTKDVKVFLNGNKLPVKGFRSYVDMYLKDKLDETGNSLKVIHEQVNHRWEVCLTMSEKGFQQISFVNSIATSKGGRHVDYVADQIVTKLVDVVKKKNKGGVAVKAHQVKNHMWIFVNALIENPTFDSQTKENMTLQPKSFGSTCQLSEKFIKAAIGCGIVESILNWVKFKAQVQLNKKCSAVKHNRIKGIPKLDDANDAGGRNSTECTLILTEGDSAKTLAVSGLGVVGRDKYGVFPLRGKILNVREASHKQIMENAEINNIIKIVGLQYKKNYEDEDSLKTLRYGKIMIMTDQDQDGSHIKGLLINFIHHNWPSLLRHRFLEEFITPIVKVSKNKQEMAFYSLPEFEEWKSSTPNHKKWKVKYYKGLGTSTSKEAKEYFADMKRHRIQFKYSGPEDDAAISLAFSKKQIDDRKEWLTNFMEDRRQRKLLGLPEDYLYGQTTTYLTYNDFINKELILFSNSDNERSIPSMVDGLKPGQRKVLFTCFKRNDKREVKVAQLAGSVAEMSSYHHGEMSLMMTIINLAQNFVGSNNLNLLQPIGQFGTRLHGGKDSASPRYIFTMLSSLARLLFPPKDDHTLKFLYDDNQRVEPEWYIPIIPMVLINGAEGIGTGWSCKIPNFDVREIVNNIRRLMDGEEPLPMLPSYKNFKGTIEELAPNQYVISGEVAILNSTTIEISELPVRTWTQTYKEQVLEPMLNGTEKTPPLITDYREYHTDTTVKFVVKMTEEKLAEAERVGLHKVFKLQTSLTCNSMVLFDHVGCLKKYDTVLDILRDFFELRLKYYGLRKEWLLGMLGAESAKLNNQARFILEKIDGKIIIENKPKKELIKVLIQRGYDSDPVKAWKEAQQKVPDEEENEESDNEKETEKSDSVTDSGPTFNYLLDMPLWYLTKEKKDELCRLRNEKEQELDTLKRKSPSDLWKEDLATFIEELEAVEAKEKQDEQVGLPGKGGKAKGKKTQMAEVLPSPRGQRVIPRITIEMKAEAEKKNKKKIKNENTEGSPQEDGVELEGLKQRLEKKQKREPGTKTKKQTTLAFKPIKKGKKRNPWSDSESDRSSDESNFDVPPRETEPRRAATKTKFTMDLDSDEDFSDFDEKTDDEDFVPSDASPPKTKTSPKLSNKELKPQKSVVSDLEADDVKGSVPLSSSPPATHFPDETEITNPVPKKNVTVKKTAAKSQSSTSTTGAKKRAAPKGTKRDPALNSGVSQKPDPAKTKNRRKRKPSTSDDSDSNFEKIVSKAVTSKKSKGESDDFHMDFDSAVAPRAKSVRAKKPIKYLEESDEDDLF
Method in brief: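 Recombinant full-length human topoisomerase IIα with supercoiled pBR322 DNA at 37 °C. Components mixed on ice before drug addition. Complexes trapped with SDS; products run on ethidium bromide gels. Linear DNA identified against a HindIII-linearized marker; repeated on three days.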

M14 [2] = test: Cytotoxicity against human M14 cells assessed as cell growth at 50 uM by SRB assay; type: functional; conditions: read-out: Activity
SK-MEL-2 = test: Cytotoxicity against human SK-MEL-2 cells assessed as cell growth at 50 uM by SRB assay; type: functional; conditions: read-out: Activity
OVCAR-8 = test: Cytotoxicity against human OVCAR8 cells assessed as cell growth at 50 uM by SRB assay; type: functional; conditions: read-out: Activity
ACHN [3] = test: Cytotoxicity against human ACHN cells assessed as cell growth at 50 uM by SRB assay; type: functional; conditions: read-out: Activity
T47D = test: Cytotoxicity against human T47D cells assessed as cell growth at 50 uM by SRB assay; type: functional; conditions: read-out: Activity
SF-539 = test: Cytotoxicity against human SF539 cells by SRB assay; type: functional
Method in brief: (§1)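 NCI-60 panel screen; 5-dose testing giving GI50 per cell line, plus a single 10 µM one-dose test. Method details not given beyond the NCI screen.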

SNB-75 [4] = test: Cytotoxicity against human SNB75 cells by SRB assay; type: functional; method in brief: as §1
786-0 [5] = test: Cytotoxicity against human 786-0 cells by SRB assay; type: functional
SN12C [6] = test: Cytotoxicity against human SN12C cells by SRB assay; type: functional; method in brief: as §1
UO-31 = test: Cytotoxicity against human UO31 cells by SRB assay; type: functional; method in brief: as §1
COLO 205 = test: Cytotoxicity against human COLO205 cells assessed as cell growth at 0.005 uM by SRB assay; type: functional; conditions: read-out: Activity
SK-MEL-5 = test: Cytotoxicity against human SK-MEL-5 cells assessed as cell growth at 0.005 uM by SRB assay; type: functional; conditions: read-out: Activity
MDA-MB-231 [7] = test: Cytotoxicity against human MDA-MB-231/ATCC cells assessed as cell growth at 0.005 uM by SRB assay; type: functional; conditions: read-out: Activity
A549 = test: Cytotoxicity against human A549/ATCC cells assessed as cell growth at 0.05 uM by SRB assay; type: functional; conditions: read-out: Activity
HCC 2998 [8] = test: Cytotoxicity against human HCC2998 cells assessed as cell growth at 0.05 uM by SRB assay; type: functional; conditions: read-out: Activity
Method in brief: (§2)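 Measured in the NCI-60 human tumour cell line panel using five-dose testing. Growth was recorded at each dose for each cell line, and a GI50 was derived for each line.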

SF-295 = test: Cytotoxicity against human SF295 cells assessed as cell growth at 0.05 uM by SRB assay; type: functional; conditions: read-out: Activity
U-251 = test: Cytotoxicity against human U251 cells assessed as cell growth at 0.05 uM by SRB assay; type: functional; conditions: read-out: Activity
M14 [9] = test: Cytotoxicity against human M14 cells assessed as cell growth at 0.05 uM by SRB assay; type: functional; conditions: read-out: Activity
SK-MEL-28 [10] = test: Cytotoxicity against human SK-MEL-28 cells assessed as cell growth at 0.05 uM by SRB assay; type: functional; conditions: read-out: Activity
CAKI-1 = test: Cytotoxicity against human Caki1 cells assessed as cell growth at 0.05 uM by SRB assay; type: functional; conditions: read-out: Activity
SN12C [11] = test: Cytotoxicity against human SN12C cells assessed as cell growth at 0.05 uM by SRB assay; type: functional; conditions: read-out: Activity
PC-3 = test: Cytotoxicity against human PC3 cells assessed as cell growth at 0.05 uM by SRB assay; type: functional; conditions: read-out: Activity
HL-60(TB) [12] = test: Cytotoxicity against human HL-60(TB) cells assessed as cell growth at 0.5 uM by SRB assay; type: functional; conditions: read-out: Activity; method in brief: as §2
RPMI-8226 = test: Cytotoxicity against human RPMI8226 cells assessed as cell growth at 0.5 uM by SRB assay; type: functional; conditions: read-out: Activity
SNB-75 [13] = test: Cytotoxicity against human SNB75 cells assessed as cell growth at 0.5 uM by SRB assay; type: functional; conditions: read-out: Activity
M14 [14] = test: Cytotoxicity against human M14 cells assessed as cell growth at 0.5 uM by SRB assay; type: functional; conditions: read-out: Activity
SK-MEL-28 [15] = test: Cytotoxicity against human SK-MEL-28 cells assessed as cell growth at 0.5 uM by SRB assay; type: functional; conditions: read-out: Activity
UACC-257 = test: Cytotoxicity against human UACC257 cells assessed as cell growth at 0.5 uM by SRB assay; type: functional; conditions: read-out: Activity
786-0 [16] = test: Cytotoxicity against human 786-0 cells assessed as cell growth at 0.5 uM by SRB assay; type: functional; conditions: read-out: Activity
RXF 393 = test: Cytotoxicity against human RXF393 cells assessed as cell growth at 0.5 uM by SRB assay; type: functional; conditions: read-out: Activity
MDA-MB-231 [17] = test: Cytotoxicity against human MDA-MB-231/ATCC cells assessed as cell growth at 0.5 uM by SRB assay; type: functional; conditions: read-out: Activity
HOP-92 = test: Cytotoxicity against human HOP92 cells assessed as cell growth at 5 uM by SRB assay; type: functional; conditions: read-out: Activity; method in brief: as §2
NCI-H522 = test: Cytotoxicity against human NCI-H522 cells assessed as cell growth at 5 uM by SRB assay; type: functional; conditions: read-out: Activity
SNB-75 [18] = test: Cytotoxicity against human SNB75 cells assessed as cell growth at 5 uM by SRB assay; type: functional; conditions: read-out: Activity
SK-MEL-28 [19] = test: Cytotoxicity against human SK-MEL-28 cells assessed as cell growth at 5 uM by SRB assay; type: functional; conditions: read-out: Activity
OVCAR-4 = test: Cytotoxicity against human OVCAR4 cells assessed as cell growth at 5 uM by SRB assay; type: functional; conditions: read-out: Activity
SK-OV-3 = test: Cytotoxicity against human SKOV3 cells assessed as cell growth at 5 uM by SRB assay; type: functional; conditions: read-out: Activity
ACHN [20] = test: Cytotoxicity against human ACHN cells assessed as cell growth at 5 uM by SRB assay; type: functional; conditions: read-out: Activity
DU-145 = test: Cytotoxicity against human DU145 cells assessed as cell growth at 5 uM by SRB assay; type: functional; conditions: read-out: Activity; method in brief: as §2
HL-60(TB) [21] = test: Cytotoxicity against human HL-60(TB) cells assessed as cell growth at 50 uM by SRB assay; type: functional; conditions: read-out: Activity; method in brief: as §2
HCC 2998 [22] = test: Cytotoxicity against human HCC2998 cells assessed as cell growth at 50 uM by SRB assay; type: functional; conditions: read-out: Activity; method in brief: as §2
[23] = read-out: LC50 (the source's name)
[24] = read-out: pLC50 (the source's name) (converted)

COc1cc([C@@H]2c3cc4c(cc3[C@@H](NC(=O)CN3CCN(CCCCCCN5CCN(CC(=O)N[C@@H]6c7cc8c(cc7[C@@H](c7cc(OC)c(O)c(OC)c7)[C@H]7C(=O)OC[C@@H]76)OCO8)CC5)CC3)[C@H]3COC(=O)[C@H]23)OCO4)cc(OC)c1O
Effect on topoisomerase 2-alpha DNA cleavage (qualitative) [1]: Dose-dependent effect | growth at 50 µM (M14 [2]): -19% | growth at 50 µM (SK-MEL-2): -15% | growth at 50 µM (OVCAR-8): 43% | growth at 50 µM (ACHN [3]): 37% | growth at 50 µM (T47D): 2% | GI50 (SF-539; read-out: GI50): 0.898 µM | CC50 (SF-539; [23]): > 50 µM | TGI (SF-539; read-out: TGI): 3.57 µM | GI50 (SF-539; read-out: pGI50 (converted)): 0.891 µM | CC50 (SF-539; [24]): > 50.1 µM | TGI (SF-539; read-out: pTGI (converted)): 3.55 µM | GI50 (SNB-75 [4]; read-out: GI50): 0.957 µM | CC50 (SNB-75 [4]; [23]): > 50 µM | TGI (SNB-75 [4]; read-out: TGI): 12.8 µM | GI50 (SNB-75 [4]; read-out: pGI50 (converted)): 0.955 µM | CC50 (SNB-75 [4]; [24]): > 50.1 µM | TGI (SNB-75 [4]; read-out: pTGI (converted)): 12.9 µM | GI50 (786-0 [5]; read-out: GI50): 2.86 µM | CC50 (786-0 [5]; [23]): > 50 µM | TGI (786-0 [5]; read-out: TGI): 31.7 µM | GI50 (786-0 [5]; read-out: pGI50 (converted)): 2.88 µM | CC50 (786-0 [5]; [24]): > 50.1 µM | TGI (786-0 [5]; read-out: pTGI (converted)): 31.6 µM | GI50 (SN12C [6]; read-out: GI50): 1.31 µM | CC50 (SN12C [6]; [23]): > 50 µM | TGI (SN12C [6]; read-out: TGI): > 50 µM | GI50 (SN12C [6]; read-out: pGI50 (converted)): 1.32 µM | CC50 (SN12C [6]; [24]): > 50.1 µM | TGI (SN12C [6]; read-out: pTGI (converted)): > 50.1 µM | GI50 (UO-31; read-out: GI50): > 50 µM | CC50 (UO-31; [23]): > 50 µM | TGI (UO-31; read-out: TGI): > 50 µM | GI50 (UO-31; read-out: pGI50 (converted)): > 50.1 µM | CC50 (UO-31; [24]): > 50.1 µM | TGI (UO-31; read-out: pTGI (converted)): > 50.1 µM | growth at 0.005 µM (COLO 205): 101% | growth at 0.005 µM (SK-MEL-5): 97% | growth at 0.005 µM (MDA-MB-231 [7]): 103% | growth at 0.05 µM (A549): 89% | growth at 0.05 µM (HCC 2998 [8]): 104% | growth at 0.05 µM (SF-295): 93% | growth at 0.05 µM (U-251): 101% | growth at 0.05 µM (M14 [9]): 94% | growth at 0.05 µM (SK-MEL-28 [10]): 106% | growth at 0.05 µM (CAKI-1): 93% | growth at 0.05 µM (SN12C [11]): 97% | growth at 0.05 µM (PC-3): 90% | growth at 0.5 µM (HL-60(TB) [12]): 60% | growth at 0.5 µM (RPMI-8226): 67% | growth at 0.5 µM (SNB-75 [13]): 61% | growth at 0.5 µM (M14 [14]): 79% | growth at 0.5 µM (SK-MEL-28 [15]): 91% | growth at 0.5 µM (UACC-257): 108% | growth at 0.5 µM (786-0 [16]): 82% | growth at 0.5 µM (RXF 393): 91% | growth at 0.5 µM (MDA-MB-231 [17]): 97% | growth at 5 µM (HOP-92): 30% | growth at 5 µM (NCI-H522): 51% | growth at 5 µM (SNB-75 [18]): 22% | growth at 5 µM (SK-MEL-28 [19]): 56% | growth at 5 µM (OVCAR-4): 64% | growth at 5 µM (SK-OV-3): 44% | growth at 5 µM (ACHN [20]): 73% | growth at 5 µM (DU-145): 14% | growth at 50 µM (HL-60(TB) [21]): -1% | growth at 50 µM (HCC 2998 [22]): -10%
